Assay [1] relates to Mus musculus. Nature of the assay: Antiinflammatory activity in DSS- induced C57BL/6 mouse colitis model assessed as body weight at 5 mg/kg, ip after 10 days (reference value: 15.69 +/- 0.65 g). In kind it is functional. A digest of the protocol:
(§1)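 Female C57BL/6 mice, 6–8 weeks, randomized into five groups. Colitis induced by 2.5% w/v DSS in drinking water for 5 days, then 5 days of normal water. Test agent given ip at 5 or 10 mg/kg, or 5-ASA ig at 50 mg/kg, until study end. Controls were water plus vehicle and DSS plus vehicle. Body weight recorded daily; colon length taken at sacrifice on day 10. Mean ± SD, n = 10.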

The subject of assay [2] is Mus musculus. As to the kind of experiment: Antiinflammatory activity in DSS- induced C57BL/6 mouse colitis model assessed as body weight at 10 mg/kg, ip after 10 days (reference value: 15.69 +/- 0.65 g). Format: functional. In outline: as §1
Assay [3] concerns Mus musculus. As to the kind of experiment: Antiinflammatory activity in DSS- induced C57BL/6 mouse colitis model assessed as colon length at 5 mg/kg, ip after 10 days (reference value: 45.68 +/- 1.34 mm). Format: functional. In outline:
as §1

The subject of assay [4] is Mus musculus. As to the kind of experiment: Antiinflammatory activity in DSS- induced C57BL/6 mouse colitis model assessed as colon length at 10 mg/kg, ip after 10 days (reference value: 45.68 +/- 1.34 mm). In kind it is functional. A digest of the protocol:
as §1

Assay [5] relates to Mus musculus. As to the kind of experiment: Antiinflammatory activity in DSS- induced C57BL/6 mouse colon colitis model assessed as cellular infiltration of mononuclear macrophages/neutrophils at 10 mg/kg, ip after 24 hrs by hematoxylin/eosin staining based assay. Format: functional, organism-based. A digest of the protocol: (§2)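 Colitis induced in female C57BL/6 mice as 2.5% DSS in drinking water for 5 days, then 5 days of water. Dosing ip or 5-ASA ig until sacrifice at day 10. Colons fixed in 10% buffered formalin (pH 7.4) for at least 24 h. Sections scored for cellular infiltration, mucosal lesion and crypt damage to give a histologic score.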

The subject of assay [6] is Mus musculus. As to the kind of experiment: Antiinflammatory activity in DSS- induced C57BL/6 mouse colon colitis model assessed as mucosal/submucosal lesion at 10 mg/kg, ip after 24 hrs by hematoxylin/eosin staining based assay. In kind it is functional, organism-based. In outline: as §2
Assay [7] concerns Mus musculus. Nature of the assay: Antiinflammatory activity in DSS- induced C57BL/6 mouse colon colitis model assessed as degeneration/necrosis of crypt cells at 10 mg/kg, ip after 24 hrs by hematoxylin/eosin staining based assay. In kind it is functional, organism-based. A digest of the protocol:
as §2

Assay [8] relates to Mus musculus. As to the kind of experiment: Antiinflammatory activity in DSS- induced C57BL/6 mouse colon colitis model assessed as inhibition of IL6 expression at 5 to 10 mg/kg, ip after 24 hrs by hematoxylin staining based assay. Format: functional, organism-based. In outline: (§3)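 Colons come from the same DSS model, fixed in 10% buffered formalin for at least 24 h. Paraffin sections were deparaffinized. Antigen was retrieved in 10 mM sodium citrate with 0.1% Tween 20 at 100 °C for 20 min. Primary antibody was applied in PBS with 5% BSA and 10% goat serum, then HRP polymer at room temperature for 30 min. Detection was DAB with hematoxylin counterstain. IL-6 and COX-2 positive labeling was counted automatically. Mean ± SD.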

Assay [9] concerns Mus musculus. As to the kind of experiment: Antiinflammatory activity in DSS- induced C57BL/6 mouse colon colitis model assessed as inhibition of COX2 expression at 5 to 10 mg/kg, ip after 24 hrs by hematoxylin staining based assay. In kind it is functional, organism-based. In outline: as §3
In the next assay the target is Sphingosine kinase 1 (Homo sapiens, UniProt Q9NYA1). As to the kind of experiment: Inhibition of GST-tagged full length human recombinant SPHK1 expressed in baculovirus using sphingosine as substrate preincubated for 10 mins measured after 1 hr by ADP-quest assay.
A further assay has as its target T1, Sphingosine kinase 2 (Homo sapiens, UniProt Q9NRA0).
T1 sequence (Q9NRA0 whole entry): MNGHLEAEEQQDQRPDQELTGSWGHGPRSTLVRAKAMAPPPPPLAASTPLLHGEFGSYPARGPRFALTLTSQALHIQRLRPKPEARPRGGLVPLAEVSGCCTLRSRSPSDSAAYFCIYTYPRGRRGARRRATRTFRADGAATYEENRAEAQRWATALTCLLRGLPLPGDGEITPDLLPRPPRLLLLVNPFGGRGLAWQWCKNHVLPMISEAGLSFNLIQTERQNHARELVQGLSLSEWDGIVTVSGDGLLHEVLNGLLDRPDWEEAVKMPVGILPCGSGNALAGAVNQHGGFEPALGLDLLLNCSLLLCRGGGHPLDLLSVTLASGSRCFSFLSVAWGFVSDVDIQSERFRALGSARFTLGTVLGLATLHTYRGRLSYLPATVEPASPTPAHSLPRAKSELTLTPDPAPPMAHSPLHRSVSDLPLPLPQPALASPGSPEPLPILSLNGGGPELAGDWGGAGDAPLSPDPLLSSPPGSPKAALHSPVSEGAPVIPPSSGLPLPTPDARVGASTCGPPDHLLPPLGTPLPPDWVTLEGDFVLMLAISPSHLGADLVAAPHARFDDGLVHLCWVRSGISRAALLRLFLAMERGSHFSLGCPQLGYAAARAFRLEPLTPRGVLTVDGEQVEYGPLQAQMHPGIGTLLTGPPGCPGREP
Nature of the assay: Inhibition of GST-tagged full length human recombinant SPHK2 expressed in baculovirus using sphingosine as substrate preincubated for 10 mins measured after 1 hr by ADP-quest assay. In outline:
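Human recombinant SphK1 or SphK2 with sphingosine substrate and ATP, tested in 384-well format. Enzyme was preincubated with compound for 10 min, then the reaction ran at 28 °C for 1 h. ADP Quest reagents A and B were added for 30 min at room temperature. Fluorescence was read at Ex 530/Em 590 nm. Values are mean of n = 3 in triplicate.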

For assay [10], the system named is Mus musculus. As to the kind of experiment: Antiinflammatory activity in DSS- induced C57BL/6 mouse colitis model assessed as change in body weight at 5 to 10 mg/kg, ip after 7 days. In kind it is functional, organism-based. A digest of the protocol: as §1
For assay [11], the system named is Mus musculus. Nature of the assay: Antiinflammatory activity in DSS- induced C57BL/6 mouse colitis model assessed as body weight at 50 mg/kg, ig after 10 days (reference value: 15.69 +/- 0.65 g). Format: functional. In outline:
as §1

The test system of assay [12] is Mus musculus. As to the kind of experiment: Antiinflammatory activity in DSS- induced C57BL/6 mouse colon colitis model assessed as cellular infiltration of mononuclear macrophages/neutrophils at 50 mg/kg, ig after 24 hrs by hematoxylin/eosin staining based assay. Format: functional, organism-based. In outline: as §2
Assay [13] concerns Mus musculus. Nature of the assay: Antiinflammatory activity in DSS- induced C57BL/6 mouse colitis model assessed as colon length at 50 mg/kg, ig after 10 days (reference value: 45.68 +/- 1.34 mm). In kind it is functional. A digest of the protocol: as §1
The subject of assay [14] is Mus musculus. Nature of the assay: Antiinflammatory activity in DSS- induced C57BL/6 mouse colon colitis model assessed as mucosal/submucosal lesion at 50 mg/kg, ig after 24 hrs by hematoxylin/eosin staining based assay. Format: functional, organism-based. A digest of the protocol:
as §2

Assay [15] deals with Mus musculus. Nature of the assay: Antiinflammatory activity in DSS- induced C57BL/6 mouse colon colitis model assessed as degeneration/necrosis of crypt cells at 50 mg/kg, ig after 24 hrs by hematoxylin/eosin staining based assay. Format: functional, organism-based. In outline: as §2
In assay [16] the test system is Mus musculus. As to the kind of experiment: Antiinflammatory activity in DSS- induced C57BL/6 mouse colon colitis model assessed as inhibition of IL6 expression at 50 mg/kg, ig after 24 hrs by hematoxylin staining based assay. Format: functional, organism-based. A digest of the protocol: as §3
The subject of assay [17] is Mus musculus. Nature of the assay: Antiinflammatory activity in DSS- induced C57BL/6 mouse colon colitis model assessed as inhibition of COX2 expression at 50 mg/kg, ig after 24 hrs by hematoxylin staining based assay. Format: functional, organism-based. In outline: as §3
The test system of assay [18] is Mus musculus. Nature of the assay: Antiinflammatory activity in DSS- induced C57BL/6 mouse colitis model assessed as change in body weight at 50 mg/kg, ig after 7 days. In kind it is functional, organism-based. In outline: as §1

The structures appear in SMILES notation. Active and inactive are the calls of the source. The calls are words filed in the database; no cut-off is given here.

Sphingosine kinase 1, sequence (Q9NYA1 whole entry): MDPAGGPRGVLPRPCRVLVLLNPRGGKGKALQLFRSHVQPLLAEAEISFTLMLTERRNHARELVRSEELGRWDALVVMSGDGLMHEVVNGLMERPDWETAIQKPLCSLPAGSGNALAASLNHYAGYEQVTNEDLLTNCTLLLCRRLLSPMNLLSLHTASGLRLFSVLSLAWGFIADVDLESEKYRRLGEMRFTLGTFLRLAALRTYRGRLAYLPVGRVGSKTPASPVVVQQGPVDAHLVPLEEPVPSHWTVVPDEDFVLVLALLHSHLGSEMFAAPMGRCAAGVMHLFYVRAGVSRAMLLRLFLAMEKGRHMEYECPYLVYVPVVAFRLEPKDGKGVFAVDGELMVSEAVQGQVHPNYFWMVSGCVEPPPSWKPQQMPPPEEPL

The term IC50 denotes the midpoint of a concentration-inhibition curve. As for `COc1cccc(COc2ccc(/C=N/NC(=O)c3cc(O)c(O)c(O)c3)cc2)c1`, the Activity in the assay on Mus musculus [1] came to 17.1 g; in the assay with Mus musculus [2], 17.5 g; in the assay with Mus musculus [3], 53.04 mm; in the assay with Mus musculus [4], 51.41 mm. The outcome in the assay with Mus musculus [5], with Mus musculus [6] and in the assay on Mus musculus [7] was Active. Also, the inhibition entry with Mus musculus [8] and in the assay on Mus musculus [9] was “Active” throughout. Besides, the figures for the IC50 at Sphingosine kinase 1 and at Sphingosine kinase 2 were 4.36 µM and 2.17 µM, respectively. Moreover, the outcome with Mus musculus [10] was inactive.
With `Nc1ccc(O)c(C(=O)O)c1` [MESALAMINE], the Activity in the assay with Mus musculus [11] turned out to be 18.32 g; with Mus musculus [13] it was 53.4 mm. In addition, the outcome in the assay with Mus musculus [12], in the assay on Mus musculus [14] and in the assay with Mus musculus [15] was Active. The inhibition result with Mus musculus [16] and with Mus musculus [17] was “Active” each time. Also, the result in the assay with Mus musculus [18] was inactive.

These data come from ChEMBL document CHEMBL3813598, “Development of hydroxy-based sphingosine kinase inhibitors and anti-inflammation in dextran sodium sulfate induced colitis in mice” (Bioorg Med Chem, 2016).
